These results are taken from ChEMBL document CHEMBL3351414, “Novel 9'-substituted-noscapines: synthesis with Suzuki cross-coupling, structure elucidation and biological evaluation” (Eur J Med Chem, 2014).

pIC50: −log10 of the molar value. Active and inactive are the calls of the source. The rule behind the calls is not given here.

For assay [1], the system named is HeLa. The assay is described as follows: Effect on PCM1 protein in human HeLa cells assessed as accumulation of pericentriolar material at 25 uM after 24 hrs by immunofluorescence microscopy. It counts as functional, cell-based. The essentials:
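After 24 h at 25 µM, HeLa cells were stained with anti-PCM1 and Alexa-conjugated secondary antibody, with phalloidin-tetramethylrhodamine B for actin and DAPI for nuclei. Cells were imaged by confocal microscopy at 60×.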

A further assay concerns HT-29. The assay is described as follows: Antiproliferative activity against human HT-29 cells assessed as reduction in cell viability after 72 hrs by MTT assay. The format is functional, cell-based. The note with it: HT-29, 72 h. In short, it runs like this: (§1)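 Cells kept in RPMI-1640 (Jurkat, SEM, RS4;11) or DMEM (A549, HeLa, IGROV-1, HT-29) with 10% FBS plus penicillin/streptomycin. 8×10^3 cells per well were left 18 h at 37 °C in 5% CO2. Medium was then replaced with fresh medium holding graded compound concentrations from 10 mM DMSO stocks. Cells were incubated 72 h and viability read by MTT. IC50 is the mean ± SEM from dose–response curves of at least three independent experiments.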

The next assay relates to A549. The assay is described as follows: Antiproliferative activity against human A549 cells assessed as reduction in cell viability after 72 hrs by MTT assay. The format is functional, cell-based. Particulars: A549, 72 h. The essentials:
as §1

The test system of assay [2] is PBL. The assay is described as follows: Cytotoxicity against resting human PBLs assessed as reduction in cell growth. It counts as cell-based. In short, it runs like this: (§2)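 Peripheral blood lymphocytes from healthy donors, tested either resting (no PHA) or PHA-stimulated. Value is the concentration reducing cell growth by 50%, mean ± SEM of three separate experiments.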

Assay [3] is described as follows: Antiproliferative activity against human RS4:11 cells assessed as reduction in cell viability after 72 hrs by MTT assay. The format is functional, cell-based. Particulars: RS4-11, 72 h. The essentials: as §1
Another assay has as its system LoVo. Put plainly: Antiproliferative activity against human LoVo cells assessed as reduction in cell viability after 72 hrs by MTT assay. The format is functional, cell-based.
The test system of assay [4] is PBL. Put plainly: Cytotoxicity against PHA-stimulated human PBLs assessed as reduction in cell growth. It counts as cell-based. In short, it runs like this: as §2
Assay [5] can be described thus: Antiproliferative activity against human SEM cells assessed as reduction in cell viability after 72 hrs by MTT assay. It counts as functional, cell-based. In short, it runs like this:
as §1

Another assay has as its system IGROV-1. The assay is described as follows: Antiproliferative activity against human IGROV1 cells assessed as reduction in cell viability after 72 hrs by MTT assay. The format is functional, cell-based. The note with it: IGROV-1, 72 h. In short, it runs like this:
as §1

The subject of the next assay is Jurkat. Put plainly: Antiproliferative activity against human Jurkat cells assessed as reduction in cell viability after 72 hrs by MTT assay. It counts as functional, cell-based. The essentials: as §1
The subject of the next assay is CCRF-CEM. The assay is described as follows: Antiproliferative activity against human CEM cells assessed as reduction in cell viability after 72 hrs by MTT assay. The format is functional, cell-based.
In a further assay the target is Tubulin (Bos taurus) (UniProt Q6B856+Q862L2+Q862F3). Put plainly: Displacement of [3H]colchicine from bovine brain tubulin at 500 uM after 10 mins by liquid scintillation counting.
The target in assay [6] is T1, Tubulin (Bos taurus, UniProt Q6B856+Q862L2+Q862F3). The assay is described as follows: Inhibition of bovine brain tubulin assessed as extent of assembly preincubated for 15 mins by turbidimetry. In short, it runs like this:
(§3)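 Bovine brain tubulin at 10 µM (1.0 mg/mL) in 0.8 M monosodium glutamate pH 6.6 with 4% DMSO and varying compound was preincubated 15 min at 30 °C, then chilled. GTP was added to 0.4 mM final and the temperature jumped from 0 to 30 °C. Turbidity was followed at 350 nm, scoring either maximum rate or extent of assembly at 20 min.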

Assay [7] concerns the target T1, Tubulin. The assay is described as follows: Inhibition of bovine brain tubulin assessed as rate of assembly preincubated for 15 mins by turbidimetry. The essentials:
as §3

The target of assay [8] is T1, Tubulin. The assay is described as follows: Displacement of [3H]colchicine from bovine brain tubulin assessed as rate of assembly after 10 mins by liquid scintillation counting.
The subject of assay [9] is HeLa. The assay is described as follows: Antiproliferative activity against human HeLa cells assessed as reduction in cell viability after 72 hrs by MTT assay. The format is functional, cell-based. The essentials: as §1

`COC(=O)Nc1nc2cc(C(=O)c3cccs3)ccc2[nH]1`: the outcome with HeLa [1] was Active.
As to `COc1ccc(-c2c3c(c(OC)c4c2OCO4)[C@H]([C@H]2OC(=O)c4c2ccc(OC)c4OC)N(C)CC3)cc1`, the pIC50 in the assay with HT-29 is 4.32; in the assay with A549, less than 4.00; with PBL [2], less than 3.70; in assay [3], 4.90; in the assay with LoVo, 4.54; in the assay with PBL [4] it was less than 3.70. The negative logarithm of the IC50 (pIC50) in [5] was 4.82; in the assay with IGROV-1 it was 4.25; with Jurkat, 4.95; in the assay on CCRF-CEM, 4.59.
Turning to `COc1ccccc1-c1c2c(c(OC)c3c1OCO3)[C@H]([C@H]1OC(=O)c3c1ccc(OC)c3OC)N(C)CC2`, the pIC50 is 4.14 in the assay on HT-29; 4.22 in the assay on A549; less than 3.70 in the assay on PBL [2]; 4.86 in assay [3]; 4.24 in the assay on LoVo; 4.37 in the assay on PBL [4]. Further, the pIC50 was 4.65 in assay [5]; 4.04 with IGROV-1; 4.47 in the assay on Jurkat; 5.16 in the assay with CCRF-CEM; 4.51 with HeLa [9]. At Tubulin (Bos taurus), this molecule gave an inhibition of 13%. Moreover, the 50% inhibitory concentration (IC50) on Tubulin [6], at Tubulin [7] and at Tubulin [8] was greater than 400 µM throughout.
Consider `COc1ccc2c(c1OC)C(=O)O[C@@H]2[C@H]1c2c(c(-c3ccc4ccccc4c3)c3c(c2OC)OCO3)CCN1C`, for which the negative logarithm of the IC50 (pIC50) with HT-29 was 4.23; in the assay on A549, 4.32; with PBL [2], less than 3.70; in [3] it was 4.51; in the assay with LoVo it was 4.22; in the assay with PBL [4] it was less than 3.70. Further, the negative logarithm of the IC50 (pIC50) is 5.08 in assay [5]; 4.17 in the assay with IGROV-1; 4.70 with Jurkat; 4.63 with CCRF-CEM; 4.56 in the assay on HeLa [9].
